# This is a sample that favours compounds with a hit; in the whole collection about 1.8% have one here.
# LMPTP inh: blocks human LMPTP phosphatase. P24666. recombinant LMPTP-A, OMFP fluorogenic substrate, fluorescence intensity. inhibition, % at 20 µM. actives 0.22% (n = 360,000);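 active = compounds that cut the enzyme signal by at least half of the control window in the single-dose screen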
# Target sequence (P24666 whole entry, looked up): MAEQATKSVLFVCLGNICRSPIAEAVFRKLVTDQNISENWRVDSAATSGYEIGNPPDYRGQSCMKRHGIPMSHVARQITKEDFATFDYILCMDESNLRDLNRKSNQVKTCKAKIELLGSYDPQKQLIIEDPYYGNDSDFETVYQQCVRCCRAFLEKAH
#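 Test system – LMPTP-A phosphatase enzyme · Quantity – 0.625 nM LMPTP-A final · Reagent – OMFP substrate, 400 µM final · Dosing – one test concentration per compound, 20 µM, with 3% DMSO overall · Timing – 50 min enzyme reaction at room temperature, protected from light · Detection – fluorescence intensity · Controls – substrate-only low control, DMSO enzyme-plus-substrate high control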
# Scp1 inh: inhibitors of human Scp-1 phosphatase. Q9GZU7. Recombinant Scp1, phosphopeptide, malachite green phosphate absorbance. inhibition, % at 20 µM. actives 0.88% (n = 340,000);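 active = inhibition above about 50% at 20 µM, limit read from the data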
# Target sequence (Q9GZU7 76-261 limits assumed): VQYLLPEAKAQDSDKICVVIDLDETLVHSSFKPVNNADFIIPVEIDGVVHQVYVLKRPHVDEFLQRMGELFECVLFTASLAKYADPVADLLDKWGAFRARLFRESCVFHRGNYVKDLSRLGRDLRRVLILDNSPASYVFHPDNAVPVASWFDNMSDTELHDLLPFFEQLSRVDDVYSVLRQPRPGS
#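 Material – SCP-1 phosphatase catalytic domain, residues 76-261 · Buffer or medium – Acidic Tris acetate buffer with magnesium and detergent · Also added – Phospho 17-mer peptide substrate · Compound – single 20 µM dose, 1% DMSO · Times – 45 min room-temperature reaction, 5 min colour, 30 min stabiliser · Technique – Phosphate-binding colour reagent, absorbance read at 630 nm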
# SUMO1-SIM PPI: SUMO1-SIM interaction modulation; P63165; SUMO1 binding to a labelled peptide, TR-FRET, 1 h; inhibition, % at 20 µM; actives 0.33% (n = 360,000); AID 602429; in the data active = inhibition above about 37%
# Target sequence (P63165 whole entry, looked up): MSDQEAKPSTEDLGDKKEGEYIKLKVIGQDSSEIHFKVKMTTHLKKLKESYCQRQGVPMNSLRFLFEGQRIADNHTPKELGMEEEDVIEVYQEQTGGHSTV
# STEP block: inhibitors of human striatal-enriched phosphatase STEP. P54829. inhibition, % at 20 µM. actives 0.25% (n = 360,000). AID 588621. recombinant STEP, OMFP fluorogenic substrate, fluorescence;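 active = inhibition at 20 µM, scaled per plate between control wells, above about 37%, limit read from the data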
#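 Also added – OMFP at 25 µM · Test system – STEP tyrosine phosphatase · Technique – FITC-channel fluorescence of OMFP product · Schedule – 20 min at room temperature, dark · Evaluation – control-normalized % inhibition with plate pattern correction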
# HKDC1 inh: HKDC1 (human) hexokinase inhibition; AID 493160; inhibition, % at 20 µM; actives 0.16% (n = 340,000); Q2TB90; recombinant HKDC1, G6PDH/diaphorase resazurin coupled fluorescence;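 active = inhibition above about 35% when tested at 20 µM, limit read from the data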
#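 Incubation: 90 min at room temperature in dark / Material: recombinant HKDC1 (HK5) hexokinase enzyme, produced in-house / Quantity: enzyme 5 µg/mL final / Compound: one dose of 20 µM, 1% DMSO / Reagent: glucose and ATP substrates / Buffer or medium: Tris pH 8.0 buffer with MgCl2, Tween-20, BSA, BME / Technique: resorufin fluorescence at 613 nm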
# DNMT1 inh: blocks human DNA methyltransferase DNMT1; DNMT1 molecular beacon, Hinp1I cleavage, fluorescence; inhibition (reported as % activation of signal), % at 10 µM; actives 0.83% (n = 360,000); AID 588458; in the data active = inhibition above about 50%
# Scp1 confirm: confirmation of human Scp-1 phosphatase inhibitors; actives 61% (n = 2,500); AID 540281; recombinant SCP-1 catalytic domain, phosphate release, malachite green absorbance; shares compounds with Scp1 inh; inhibition, % at 20 µM
# Scp-1 MG ctr: counter-screen for Scp-1 inhibitors: colorimetric interference; apparent inhibition (interference), % at 20 µM; shares compounds with Scp1 inh; 2,500 tested, under 10 active; Colorimetric interference counterscreen, malachite green absorbance 630 nm; AID 540313;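 note: compounds added after enzyme reaction finished so only phosphate colour detection is probed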
# Scp-1 Tm shift: binds human Scp-1, shifting its melting temperature; shares compounds with Scp1 inh; Recombinant SCP1, Sypro Orange thermal shift Tm; thermal shift relative to vanadate control, % at 40 µM; actives 25% (n = 1,500); AID 540329;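 active = substances whose mean melting-temperature shift, as a percentage of the reference inhibitor's shift, reaches about 5.3%, limit read from the data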
# Hits are given with their value; – = inactive; · = no result given.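 Rule for the calls, unless noted: active = inhibition of at least 30% at 20 µM; inactive = the rest.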
SMILES,LMPTP inh,Scp1 inh,SUMO1-SIM PPI,STEP block,HKDC1 inh,DNMT1 inh,Scp1 confirm,Scp-1 MG ctr,others
C=C(C)C(=O)Nc1cccc(C2=NOC3(C2)C[C@H](C(N)=O)N(C(=O)c2ccccc2C(=O)c2ccccc2)C3)c1 (some centres undefined),–,83.7,92.0,–,–,97.5,78.2,–,Scp-1 Tm shift=–
COC(=O)c1sccc1NC(=O)CSc1ccccc1N,–,58.3,–,–,–,–,–,–,
Cc1cc(/C=N/NC(=O)C(O)(c2ccccc2)c2ccccc2)c(C)n1-c1ccc(C(=O)O)cc1,–,–,–,–,–,–,·,·,
CSc1ccc(S(=O)(=O)NCC(=O)OCC(=O)N2CC(C)CC(C)C2)cc1[N+](=O)[O-] (centres undefined),–,–,–,–,–,–,·,·,
CCN(CCNC(=O)c1ccc(CSc2nc3ccncc3[nH]2)cc1)c1ccccc1,–,–,–,–,–,–,·,·,
C/C=C(\C)C(=O)Nc1cccc(C2=NOC3(C2)C[C@@H](C(N)=O)N(C(=O)c2ccccc2C(=O)c2ccccc2)C3)c1 (some centres undefined),–,–,–,–,–,–,·,·,
COc1ccc(NC(C)=[N+](C)CCNS(=O)(=O)c2ccc(Cl)cc2)cc1,–,95.7,–,–,–,–,92.7,–,Scp-1 Tm shift=–
Cc1cccc(N2CCN(C(=O)C3CCC(=O)N(C4CC4)C3)CC2)c1C (centres undefined),–,–,–,–,–,–,·,·,
COc1ccc(F)cc1S(=O)(=O)N1CCc2ccccc2C1,–,·,–,–,·,–,·,·,
Cn1c(=O)cc(OCCCC(=O)Nc2cccc(Cl)c2)c2ccccc21,–,·,–,–,·,–,·,·,
CC(C)C[C@@H](CNCC(=O)[C@H](CC(C)C)NC(=O)c1[nH]cnc1C(=O)N[C@@H](C)CN)NC(=O)c1nc[nH]c1C(=O)N[C@@H](Cc1ccccc1)C(=O)O,–,–,–,–,–,–,·,·,
Cc1ccc(S(=O)(=O)NC(=O)c2ccc(-c3ccc(C)c4ccccc34)o2)cc1,–,61,–,–,–,–,77,–,Scp-1 Tm shift=–
COc1ccccc1NC(=O)C(=N\O)/C(C)=N/O,–,75.2,–,–,–,–,30.2,–,Scp-1 Tm shift=–
O=[N+]([O-])c1ccc2nc(-c3ccc(Cl)cc3)[nH]c2c1,–,–,–,–,–,–,·,·,
Cc1ccc(C(=O)NCCN2CCNC2=O)cc1,–,–,–,–,–,–,–,–,
Cn1nnnc1Sc1ncnc2scc(-c3ccccc3C(F)(F)F)c12,–,55,–,–,–,–,–,–,
O=C(NCc1ccco1)c1ccc2nc([C@@H]3O[C@H](CO)[C@H](O)[C@H](O)[C@H]3O)[nH]c2c1,–,·,–,–,·,–,·,·,
Cc1cccc(NC(=S)NC(=O)CC2CC(C)(C)OC2=O)c1 (centres undefined),–,–,–,–,–,–,–,–,
Cc1c(NS(=O)(=O)c2cc(C(=O)NCCN(C)C)ccc2Cl)c(=O)n(-c2ccccc2)n1C,–,73,–,–,–,–,37,–,Scp-1 Tm shift=–
CCn1c(SCC(=O)N/N=C/C(C)=C/c2ccco2)nnc1-c1ccccc1,–,88.0,–,–,–,–,50.4,–,Scp-1 Tm shift=–
O=C(c1cccnc1)N1CCC(Oc2ccc(C(=O)N3CCCCO3)cc2)CC1,–,69,–,–,–,–,–,–,
O=C(COC(=O)c1ccc(OC(F)(F)F)cc1)Nc1ncccn1,–,82,–,–,–,–,49,–,Scp-1 Tm shift=–
c1ccc(COc2ncnc3c2ncn3CCCNCc2cccs2)cc1,–,·,–,–,·,–,·,·,
CCOC(=O)c1ccc(NC(=O)CSc2nnc(-c3cccs3)n2CC)cc1,–,–,–,–,–,–,·,·,
COc1cc(/C=C2\SC(=S)N(NC(=O)c3cccnc3)C2=O)ccc1O,–,–,–,–,–,–,·,·,
SMILES,LMPTP inh,Scp1 inh,SUMO1-SIM PPI,STEP block,HKDC1 inh,DNMT1 inh,Scp1 confirm,Scp-1 MG ctr,others
O=C(NCCc1ccc(Cl)cc1)C1CC(=O)N(CCc2ccccc2)C1 (centres undefined),–,–,–,–,–,–,·,·,
CCOC(=O)c1ccc(NC(=O)CSc2nnc(-c3cccs3)n2C)cc1,–,105,–,–,–,–,–,–,
Cc1nc(NCc2ccco2)c2c(C)c(C)sc2n1,–,–,–,–,–,–,·,·,
CCn1c(CNC(=O)COc2ccc(C(C)C)cc2)nnc1SCC(=O)Nc1cc(F)ccc1C,–,85.1,–,–,–,–,46.1,–,Scp-1 Tm shift=–
O=C1NCCCC2c3c(cc(Br)c(O)c3Br)OC12N1CCCCC1 (centres undefined),–,57,–,–,–,–,–,–,
O=C(Nc1cc2c(cc1Cl)OCCCO2)c1ccco1,–,–,–,–,–,–,–,–,
Cc1ccc2[nH]c3c(=O)n(CC(=O)NCc4ccco4)ncc3c2c1,–,52,–,–,–,–,–,–,
Cc1c(C(=O)NCCC2=CCCCC2)oc2ccc(S(=O)(=O)N3CCOCC3)cc12,–,–,–,–,–,–,·,·,
NC1=NC[C@H](Cc2ccc(O)cc2)N1CCc1cccc(F)c1,–,–,–,–,–,–,·,·,
Cn1c(SCC(=O)N/N=C/C=C/c2ccco2)nc2ccccc21,–,73,–,–,–,57,62,–,Scp-1 Tm shift=–
Cn1nnnc1Sc1ncnc2scc(-c3cccs3)c12,·,58,·,·,–,·,–,–,
Cc1ccc(-c2ccc(C(=O)Nc3ccccc3)o2)c2ccccc12,–,–,–,–,–,–,·,·,
Cc1ccc(S(=O)(=O)N2CCN(C(=O)CN3C(=O)c4ccc([N+](=O)[O-])cc4C3=O)CC2)cc1C,–,–,–,–,–,–,·,·,
Cc1c(C(=O)O)oc2ccc(S(=O)(=O)NCCC3=CCCCC3)cc12,–,52,–,–,–,–,–,–,
CCOC(=O)c1cnc2nc(COc3ccccc3)[nH]n2c1=O,–,–,–,–,–,–,·,·,
O=C1C=C(Nc2ccc(O)cc2)CC(c2ccco2)C1 (centres undefined),–,–,–,–,–,–,·,·,
C(=C\c1ccccc1)/CN1CCN(Cc2nc(Cc3ccccc3)no2)CC1,–,53,–,–,–,–,–,–,
C/C(=N\NC(=O)c1cc2ccccc2cc1O)c1ccccn1,–,–,–,–,–,–,·,·,

# Screening results (PubChem BioAssay)
